The subject of test [1] is Cavia porcellus. Nature of the test: In vivo inhibition of […]- epoxymethano-PGH2 (1 uM) induced platelet aggregation of guinea pig platelet-rich plasma (PRP) 1 hr after per os administration at 1 mg/kg po. The test is classed as functional. Summed up: (§1)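 Guinea pigs dosed orally. Platelet-rich plasma taken 1 h later and aggregation triggered with 11,9-epoxymethano-PGH2 (U-IPA) at 1 µM.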

Test [2] deals with T1, Thromboxane A2 receptor (Homo sapiens) (UniProt P21731).
T1 sequence (whole entry): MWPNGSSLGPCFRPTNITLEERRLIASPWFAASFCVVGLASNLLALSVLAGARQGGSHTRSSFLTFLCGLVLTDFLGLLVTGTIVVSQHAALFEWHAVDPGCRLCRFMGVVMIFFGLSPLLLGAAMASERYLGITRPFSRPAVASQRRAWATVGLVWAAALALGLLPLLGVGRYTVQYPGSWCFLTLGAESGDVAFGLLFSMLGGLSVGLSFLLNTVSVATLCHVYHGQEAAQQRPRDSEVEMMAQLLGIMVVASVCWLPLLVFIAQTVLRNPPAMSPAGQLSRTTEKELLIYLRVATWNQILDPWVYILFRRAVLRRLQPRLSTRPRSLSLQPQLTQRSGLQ
Nature of the test: In vitro for percent inhibition against TXA2 / PGH-2 receptor using [125I]PTA-OH in human platelets at 10 e-5 M. In a few lines: (§2)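 Washed human platelets from volunteer blood drawn into EDTA 5 mM and indomethacin 20 µM (final); PRP at 200 g, pellet at 2000 g. 5 × 10^7 platelets incubated 30 min at 37 °C with 0.1 nM [125I]PTA-OH in Tris/NaCl/dextrose/indomethacin buffer, pH 7.4. Screening at 10^-7 and 10^-5 M. Filtration, gamma counting. Nonspecific binding set by a tetrahydrocarbazole-acetic acid antagonist. Triplicate.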

Test [3] addresses T2, Thromboxane A2 receptor (Homo sapiens, UniProt P21731).
T2 sequence (P21731 whole entry): T1 sequence (whole entry)
The test is described as follows: Tested in vitro for inhibition constant against TXA2 / PGH-2 receptor using [125I]PTA-OH binding affinity to human platelets.

The target of test [4] is T1, Thromboxane A2 receptor (Homo sapiens). Nature of the test: Tested in vitro for percent inhibition against TXA2 / PGH-2 receptor using [125I]PTA-OH in human platelets at 10 e-7 M. Summed up: as §2
Test [5] deals with Cavia porcellus. Nature of the test: In vivo inhibition of […]- epoxymethano-PGH2 (1 uM) induced platelet aggregation of guinea pig platelet-rich plasma (PRP) 1 hr after per os administration at 0.3 mg/kg po. Type of test: functional. In a few lines: as §1

One may read the inhibition in vivo as the percentage by which the read-out fell short of the control. Read a high inhibition in vivo as a strong effect. A word on the inhibition: it is the change of the read-out against control, counted positive when it falls. Read a low inhibition as a response near the control. One may read the Ki as a dissociation constant, usually derived from enzyme kinetics or from competition with a known ligand. Low values mean a stronger hold on the target, high ones a looser hold on the target. Consider `CC(C)(CC(=O)O)Cc1nc2cc(Cl)cnc2n1Cc1ccc(Cl)cc1` [MIPITROBAN], for which, in test [1], 1 mg/kg produced 81% inhibition in vivo. Further, the inhibition in test [2] came to 100%; in test [4], 97%. The molecule further had an inhibition constant (Ki) in test [3] of 21 nM. In test [5], the inhibition in vivo at 0.3 mg/kg turned out to be 44%.

Source of the values: ChEMBL document CHEMBL1126650, “Synthesis and structure-activity relationships of novel benzimidazole and imidazo[4,5-b]pyridine acid derivatives as thromboxane A2 receptor antagonists” (J Med Chem, 1993).
